Activity calls are given as the source filed them. The calls are words filed in the database; no cut-off is given here.
Legend:
RAW264.7 [1] = assay: Inhibition of MMP9 activity in RANKL-induced mouse RAW264.7 cells at 20 uM after 5 days by gelatin zymography
RAW264.7 [2] = assay: Inhibition of RANKL-stimulated JNK phosphorylation in mouse RAW264.7 cells at 20 uM by Western blotting analysis; assay type: cell-based
Method in brief: (§1)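 Compound added 2 h before RANKL, followed by 15 min further incubation. Total cell lysates blotted on 12% SDS-PAGE for total and phosphorylated MAPKs, with milk block, primary overnight at 4 °C, HRP secondary, chemiluminescence and densitometry. At least three independent experiments.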

RAW264.7 [3] = assay: Induction of HO-1 protein expression in RANKL-induced mouse RAW264.7 cells up to 20 uM after 48 hrs by Western blot analysis
[4] = molecular target: MAP kinase p38 (Mus musculus) (UniProt P47811+O08911+Q9WUI1+Q9Z1B7); assay: Inhibition of RANKL-stimulated p38 MAPK phosphorylation in mouse RAW264.7 cells at 20 uM by Western blotting analysis; assay type: cell-based
Method in brief: as §1

RAW264.7 [5] = assay: Inhibition of NFATc1 expression in RANKL-induced mouse RAW264.7 cells at 20 uM after 24 hrs by immunofluorescence staining; assay type: functional, cell-based
Method in brief: (§2)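 Compound 20 μM, alone or with SnPP 10 μM, plus RANKL 50 ng/mL for 24 h. Nuclear NFATc1 by western blot of nuclear extracts, and by immunofluorescence: methanol-fixed cells, 4% BSA block, anti-NFATc1 1:100 overnight at 4 °C, FITC secondary, DAPI counterstain. n = 5.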

RAW264.7 [6] = assay: Induction of nuclear accumulation of Nrf2 in RANKL-induced mouse RAW264.7 cells up to 20 uM after 3 hrs by Western blot analysis; assay type: functional, cell-based
Method in brief: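 Nuclear protein extracted with hypotonic then hypertonic (420 mM NaCl) buffers after 3 h RANKL 50 ng/mL with compound. Samples run on 12% SDS-PAGE and immunoblotted; at least three independent experiments.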

RAW264.7 [7] = assay: Antiosteoclast activity in mouse RAW264.7 cells assessed as reduction of RANKL-induced osteoclasts differentiation by measuring TRAP positive multinucleated cells after 5 days; assay type: functional, cell-based
Method in brief: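 Cells seeded 24 h, then 5 days in α-MEM with 10% FBS, RANKL 50 ng/mL and test compound. Cells fixed in 10% formalin 10 min and TRAP-stained. Multinucleated TRAP+ cells with three or more nuclei counted by light microscopy; mean ± SD, n = 5.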

RAW264.7 [8] = assay: Antiosteoclast activity in mouse RAW264.7 cells assessed as reduction of RANKL-induced osteoclasts differentiation by measuring TRAP positive multinucleated cells after 5 days in presence of tin protoporphyrin 9 (SnPP); assay type: functional, cell-based
Method in brief: (§3)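 RANKL 50 ng/mL for 5 days in α-MEM with 10% FBS after 24 h seeding; SnPP 10 μM with test compound. TRAP+ multinucleated cells (≥3 nuclei) counted after formalin fixation and staining. TRAP activity: fixed cells in 50 mM citrate pH 4.6, 10 mM tartrate, 5 mM pNPP for 1 h, stopped with 0.1 N NaOH, A410, as % of RANKL-alone.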

RAW264.7 [9] = assay: Inhibition of NFATc1 expression in RANKL-induced mouse RAW264.7 cells at 20 uM after 24 hrs by immunofluorescence staining in presence of tin protoporphyrin 9 (SnPP); assay type: functional, cell-based
Method in brief: as §2

RAW264.7 [10] = assay: Inhibition of RANKL-induced H2O2 production in mouse RAW264.7 cells pretreated for 2 hrs before RANKL stimulation for 10 mins
RAW264.7 [11] = assay: Inhibition of RANKL-stimulated ERK phosphorylation in mouse RAW264.7 cells at 20 uM by Western blotting analysis; assay type: cell-based
Method in brief: as §1

RAW264.7 [12] = assay: Antiosteoclast activity in mouse RAW264.7 cells assessed as reduction of RANKL-induced osteoclasts differentiation by measuring TRAP activity after 5 days in presence of tin protoporphyrin 9 (SnPP); assay type: functional, cell-based
Method in brief: as §3

RAW264.7 [13] = assay: Cytotoxicity against mouse RAW264.7 cells assessed as cell viability at 5 to 20 uM after 24 hrs by MTT assay; assay type: cell-based; settings: raw264.7, 24 h
Method in brief: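 Cells grown in DMEM with 10% heat-inactivated FBS. Exposure to compound or 0.1% DMSO vehicle for 24 h. MTT added 1 h at 37 °C, formazan dissolved in DMSO and read at 570 nm.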

RAW264.7 [14] = assay: Inhibition of RANKL-induced superoxide anion production in mouse RAW264.7 cells pretreated for 2 hrs before RANKL stimulation for 10 mins
RAW264.7 [15] = assay: Inhibition of MMP9 activity in RANKL-induced mouse RAW264.7 cells at 20 uM after 5 days by gelatin zymography in presence of tin protoporphyrin 9 (SnPP)

inhibition [4]: Active
Structure (SMILES): C=CCc1ccc(O)c(-c2cc(CC=C)ccc2O)c1 [MAGNOLOL]
inhibition (RAW264.7 [1]): Active | inhibition (RAW264.7 [2]): Active | Activity (RAW264.7 [3]): Active | inhibition (RAW264.7 [5]): Active | Activity (RAW264.7 [6]): Active | Activity (RAW264.7 [7]): Dose-dependent effect | Activity (RAW264.7 [8]): inactive | inhibition (RAW264.7 [9]): inactive | inhibition (RAW264.7 [10]): Dose-dependent effect | inhibition (RAW264.7 [11]): Active | Activity (RAW264.7 [12]): inactive | Activity (RAW264.7 [13]): Non-toxic | inhibition (RAW264.7 [14]): Dose-dependent effect | inhibition (RAW264.7 [15]): inactive

Reference: ChEMBL document CHEMBL3393011, “Magnolol Inhibits RANKL-induced osteoclast differentiation of raw 264.7 macrophages through heme oxygenase-1-dependent inhibition of NFATc1 expression” (J Nat Prod, 2015)
